Consider 6 compounds from PMC10373466 (ACS Omega, 2023).

For series [1], the target named is hAChE (Homo sapiens, UniProt P22303). The series can be described thus: In vitro AChE inhibition assay. The conditions noted are these: for IC50: in vitro AChE inhibition IC50 ± SD, Ellman method, n = 3. In kind it is biochemical. For orientation: Ellman's reagent forms a yellow product with free thiols.
The target of series [2] is hBuChE (Homo sapiens, UniProt P06276). Briefly: In vitro BuChE inhibition assay. The conditions noted are these: for IC50: BuChE IC50 ± SD, modified Ellman method. In kind it is biochemical.
Sequence of hBuChE (P06276 29-602): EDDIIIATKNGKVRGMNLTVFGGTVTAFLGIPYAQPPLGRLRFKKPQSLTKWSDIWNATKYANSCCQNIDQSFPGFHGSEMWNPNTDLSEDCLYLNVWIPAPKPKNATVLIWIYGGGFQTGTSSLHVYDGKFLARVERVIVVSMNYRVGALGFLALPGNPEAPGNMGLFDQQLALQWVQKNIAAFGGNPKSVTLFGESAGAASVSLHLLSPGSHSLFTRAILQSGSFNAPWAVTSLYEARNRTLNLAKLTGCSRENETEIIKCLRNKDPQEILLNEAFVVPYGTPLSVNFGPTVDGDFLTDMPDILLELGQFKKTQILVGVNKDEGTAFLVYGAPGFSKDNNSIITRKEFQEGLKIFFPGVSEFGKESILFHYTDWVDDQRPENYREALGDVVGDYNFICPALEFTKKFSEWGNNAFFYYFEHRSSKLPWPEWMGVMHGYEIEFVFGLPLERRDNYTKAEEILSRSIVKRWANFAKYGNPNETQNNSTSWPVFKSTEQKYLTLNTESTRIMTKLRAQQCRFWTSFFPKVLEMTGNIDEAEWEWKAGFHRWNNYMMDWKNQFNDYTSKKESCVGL
Series [3] concerns the target BACE-1 (Homo sapiens, UniProt P56817). Briefly: β-Secretase inhibition assay. In kind it is biochemical. The conditions noted are these: BACE-1 IC50 ± SD.
Series [4] concerns the target T1, hMAO-B (Homo sapiens, UniProt P27338).
T1 sequence (P27338 1-520): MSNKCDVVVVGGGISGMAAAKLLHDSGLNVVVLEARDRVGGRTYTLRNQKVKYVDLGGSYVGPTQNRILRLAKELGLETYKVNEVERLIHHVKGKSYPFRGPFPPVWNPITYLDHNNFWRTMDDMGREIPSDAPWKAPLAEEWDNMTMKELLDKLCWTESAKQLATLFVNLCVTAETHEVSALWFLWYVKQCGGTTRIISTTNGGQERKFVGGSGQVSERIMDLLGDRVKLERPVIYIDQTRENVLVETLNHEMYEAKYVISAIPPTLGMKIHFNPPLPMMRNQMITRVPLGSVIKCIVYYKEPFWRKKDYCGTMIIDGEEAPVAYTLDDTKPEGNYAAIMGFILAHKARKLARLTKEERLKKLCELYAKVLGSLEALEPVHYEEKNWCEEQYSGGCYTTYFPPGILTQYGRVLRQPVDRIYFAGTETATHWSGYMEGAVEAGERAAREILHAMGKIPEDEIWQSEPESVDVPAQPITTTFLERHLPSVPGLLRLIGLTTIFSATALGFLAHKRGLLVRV
Briefly: biochemical. In kind it is biochemical.

The target in series [5] is Aβ1–42 (Homo sapiens, UniProt P05067). Briefly: Self-induced Aβ1–42 aggregation inhibition. The conditions noted are these: for IC50: Aβ1–42 aggregation inhibition IC50, self-induced aggregation; for inhibition at 10 µM: read-out: Aβ1–42 (% inhibition at 10 μM). It counts as biochemical.
Sequence of Aβ1–42 (P05067 672-713): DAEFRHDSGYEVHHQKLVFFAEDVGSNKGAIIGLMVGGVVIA
Series [6] in a line: Total antioxidant capacity. The conditions noted are these: Trolox TAC value = 1.00.
A short description of series [7]: In vitro neurotoxicity MTT assay. The conditions noted are these: human, SH-SY5Y neuroblastoma cells. In kind it is cell-based.
Series [8] in a line: Metal chelation assay, UV–vis spectroscopy. It counts as physicochemical. The conditions noted are these: compound 30 μM, FeSO4 30 μM, ethanol. In a few lines:
(§1)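 Test compound and metal salt (CuSO4, ZnSO4 or FeSO4) mixed in ethanol, both at 30 μM final, and incubated 30 min at room temperature. UV-vis spectra were recorded from 200 to 600 nm for the compound alone, the metal alone and the mixture. Spectra of metal alone and compound alone were subtracted from the mixture spectrum to give the difference spectrum attributed to complex formation.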

Series [9] is described as follows: Metal chelation assay, UV–vis spectroscopy. It counts as physicochemical. Particulars: compound 30 μM, CuSO4 30 μM, ethanol. Put shortly:
as §1

Series [10] can be described thus: Metal chelation assay, UV–vis spectroscopy. Particulars: compound 30 μM, ZnSO4 30 μM, ethanol. In kind it is physicochemical. Put shortly: as §1
The nature of series [11]: In vitro hepatotoxicity MTT assay. Particulars: human. For orientation: Formazan colour is commonly taken as a measure of viable cells.
Series [12] deals with HepG2 cell line. Briefly: In vitro hepatotoxicity MTT assay. Particulars: ratio of hepatotoxicity IC50 to AChE IC50.

Values joined by “and” are separate entries in the source; they are usually repeats but may differ in a detail not shown here. Equal entries are not always repeated.

Sequence of hAChE (P22303 32-614): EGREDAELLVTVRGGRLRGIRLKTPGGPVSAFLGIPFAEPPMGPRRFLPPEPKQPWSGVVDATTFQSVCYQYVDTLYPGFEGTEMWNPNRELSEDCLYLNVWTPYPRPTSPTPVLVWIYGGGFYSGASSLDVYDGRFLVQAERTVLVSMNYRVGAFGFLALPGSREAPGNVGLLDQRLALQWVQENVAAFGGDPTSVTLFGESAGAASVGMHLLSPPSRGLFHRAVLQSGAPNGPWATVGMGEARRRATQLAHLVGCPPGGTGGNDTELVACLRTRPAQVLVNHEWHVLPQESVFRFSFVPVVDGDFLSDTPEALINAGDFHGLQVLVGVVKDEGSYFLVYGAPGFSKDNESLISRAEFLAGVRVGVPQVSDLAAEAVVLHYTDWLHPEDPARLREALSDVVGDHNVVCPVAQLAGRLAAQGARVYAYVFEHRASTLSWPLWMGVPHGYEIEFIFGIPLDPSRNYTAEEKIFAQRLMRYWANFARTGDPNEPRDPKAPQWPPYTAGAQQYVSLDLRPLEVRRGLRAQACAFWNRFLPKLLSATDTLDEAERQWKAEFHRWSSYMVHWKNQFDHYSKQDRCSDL
Sequence of BACE-1 (P56817 46-501): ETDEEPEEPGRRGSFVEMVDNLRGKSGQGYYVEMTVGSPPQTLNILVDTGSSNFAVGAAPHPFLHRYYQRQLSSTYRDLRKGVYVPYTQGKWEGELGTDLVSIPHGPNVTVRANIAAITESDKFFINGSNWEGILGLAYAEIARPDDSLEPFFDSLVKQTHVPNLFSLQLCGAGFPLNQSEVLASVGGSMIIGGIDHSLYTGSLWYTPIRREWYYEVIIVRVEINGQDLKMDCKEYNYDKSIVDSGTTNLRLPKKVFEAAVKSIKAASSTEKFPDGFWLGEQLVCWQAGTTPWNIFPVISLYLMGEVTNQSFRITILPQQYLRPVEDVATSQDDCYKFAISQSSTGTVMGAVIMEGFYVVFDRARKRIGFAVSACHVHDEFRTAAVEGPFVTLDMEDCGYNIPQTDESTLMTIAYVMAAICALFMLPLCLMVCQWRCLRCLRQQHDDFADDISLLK

For `Nc1c2c(nc3c1C(c1cccc([N+](=O)[O-])c1)c1ccc(OS(=O)(=O)c4ccc(F)cc4)cc1O3)CCCC2` (centres unmarked) [4c, 11-Amino-12-(3-nitrophenyl)-7,9,10,12-tetrahydro-8H-chromeno[2,3-b]quinolin-3-yl-4-fluorobenzenesulfonate], the “AChE SI (selectivity index) = IC50 of BuChE/IC50 of AChE” value (“AChE SI (selectivity index) = IC50” below) in series [1] came to 1.11. The IC50 in series [1] was 620 ± 30 nM; in [2] it was 690 ± 41 nM; in series [3], 2680 ± 123 nM; in series [4] it was 8040 ± 270 nM; in [5], 4280 ± 170 nM; in series [7], 27900 ± 1240 nM. In addition, in series [2], the “BuChE SI (selectivity index) = IC50 of AChE/IC50 of BuChE” value (“BuChE SI (selectivity index) = IC50” for short) is reported as 0.90. Besides, the inhibition at 10 µM in series [5] is 47%. Further, the “total antioxidant capacity (Trolox equivalent)” value (shortened to “total antioxidant capacity”) in [6] is listed as 0.80 ± 0.032 μmol of Trolox equivalent/μmol tested compound. The “UV–vis spectral change on addition of FeSO4 (metal chelation)” value in [8] is given as “extraordinary hyperchromic shifts”. The “UV–vis spectral change on addition of CuSO4 (metal chelation)” value in series [9] is recorded as “extraordinary hyperchromic shifts”. Moreover, the “UV–vis spectral change on addition of ZnSO4 (metal chelation)” value in [10] is on record as “extraordinary hyperchromic shifts”. The same compound had an IC50 at 24 h in series [11] of 78300 ± 3600 nM. Further, the “safety index ratio (SI)” value in series [12] amounted to 125.26.
`COc1ccc(S(=O)(=O)Oc2ccc3c(c2)Oc2nc4c(c(N)c2C3c2cccc(OC)c2)CCCC4)cc1` (centres unmarked) [4g, 11-Amino-12-(3-methoxyphenyl)-7,9,10,12-tetrahydro-8H-chromeno[2,3-b]quinolin-3-yl-4-methoxybenzenesulfonate]: in series [1], the “AChE SI (selectivity index) = IC50” value came to 1.18. Moreover, the IC50 turned out to be 300 ± 10 nM in series [1]; 350 ± 21 nM in series [2]; 1460 ± 68 nM in series [3]; 12700 ± 430 nM in [4]; 11700 ± 450 nM in series [5]; 86000 ± 3810 nM in [7]. Besides, the “BuChE SI (selectivity index) = IC50” value in series [2] is 0.85. Moreover, the inhibition at 10 µM in [5] came to 43%. Also, the “UV–vis spectral change on addition of FeSO4 (metal chelation)” value in series [8] is “hyperchromic shifts”. The “UV–vis spectral change on addition of CuSO4 (metal chelation)” value in series [9] is “hyperchromic shifts”. Further, the “UV–vis spectral change on addition of ZnSO4 (metal chelation)” value in [10] is reported as “slight hypochromic shift”. The compound also had an IC50 at 24 h in [11] of 126000 ± 5300 nM. Further, in series [12], the “safety index ratio (SI)” value was determined as 417.88.
Take `Cc1ccc(S(=O)(=O)Oc2ccc3c(c2)Oc2nc4c(c(N)c2C3c2ccc(Cl)c(Cl)c2)CCCC4)cc1` (centres unmarked) [4n, 11-Amino-12-(3,4-dichlorophenyl)-7,9,10,12-tetrahydro-8H-chromeno[2,3-b]quinolin-3-yl-4-methylbenzenesulfonate]: the “AChE SI (selectivity index) = IC50” value in [1] stood at 0.38. Besides, the IC50 in series [1] came out at 470 ± 20 nM; in series [2] it was 180 ± 11 nM; in [3] it was 250 ± 11 nM; in series [4], 3730 ± 130 nM; in series [5], 17400 ± 680 nM; in [7] it was 91700 ± 4060 nM. Further, the “BuChE SI (selectivity index) = IC50” value in series [2] is listed as 2.59. For the same compound, the “fold more active than rivastigmine (BuChE inhibition)” value in series [2] is about 4 fold. Also, the “times better than iproniazid (MAO-B inhibition)” value in series [4] was about 2 times. Moreover, the inhibition at 10 µM in series [5] was 40%. The “total antioxidant capacity” value in series [6] is 0.66 ± 0.026 μmol of Trolox equivalent/μmol tested compound. In addition, the “UV–vis spectral change on addition of FeSO4 (metal chelation)” value in series [8] is recorded as “remarkable hyperchromic effect”. For the same compound, in series [9], the “UV–vis spectral change on addition of CuSO4 (metal chelation)” value is “remarkable hyperchromic effect”. Further, the “UV–vis spectral change on addition of ZnSO4 (metal chelation)” value in [10] is given as “remarkable hyperchromic effect”. Inhibition in [11] was half-maximal at 67400 ± 3300 nM (IC50 at 24 h). Moreover, the “safety index ratio (SI)” value in series [12] is 141.53.
As for `Nc1c2c(nc3c1C(c1cccc([N+](=O)[O-])c1)c1ccc(OCC(=O)c4ccc(Cl)cc4)cc1O3)CCCC2` (centres unmarked) [5c, 2-[11-Amino-12-(3-nitrophenyl)-7,9,10,12-tetrahydro-8H-chromeno[2,3-b]quinolin-3-yl]oxy-1-(4-chlorophenyl)ethan-1-one], the “AChE SI (selectivity index) = IC50” value in series [1] is 0.19. The IC50 in series [1] is 440 ± 20 nM; in [2] it was 82 nM and 80 nM; in series [3], 380 ± 17 nM; in [4], 5150 ± 170 nM; in series [5], 2850 ± 110 nM; in series [7], 36300 ± 1430 nM. The “BuChE SI (selectivity index) = IC50” value in series [2] was found to be 5.37. For the same compound, in series [2], the “fold more active than rivastigmine (BuChE inhibition)” value came to 10 fold. In addition, the inhibition at 10 µM in [5] was 59%. For the same compound, the “total antioxidant capacity” value in [6] is reported as 0.88 ± 0.034 μmol of Trolox equivalent/μmol tested compound. Moreover, the “UV–vis spectral change on addition of FeSO4 (metal chelation)” value in series [8] is “noteworthy hyperchromic effect”. Further, the “UV–vis spectral change on addition of CuSO4 (metal chelation)” value in [9] is listed as “noteworthy hyperchromic effect”. In addition, the “UV–vis spectral change on addition of ZnSO4 (metal chelation)” value in [10] was “slight hyperchromic effect”. Besides, the IC50 at 24 h in series [11] is 188000 ± 6900 nM. For the same compound, in series [12], the “safety index ratio (SI)” value worked out at 427.73.
Take `Nc1c2c(nc3c1C(c1ccc(Cl)c(Cl)c1)c1ccc(OCC(=O)c4ccc(Cl)cc4)cc1O3)CCCC2` (centres unmarked) [5d, 2-[11-Amino-12-(3,4-dichlorophenyl)-7,9,10,12-tetrahydro-8H-chromeno[2,3-b]quinolin-3-yl]oxy-1-(4-chlorophenyl)ethan-1-one]: in [1], the “AChE SI (selectivity index) = IC50” value came out at 0.59 and the IC50 was 250 ± 10 nM. Moreover, in series [2], the “BuChE SI (selectivity index) = IC50” value was 1.69, the “fold more active than rivastigmine (BuChE inhibition)” value stood at 5 fold and half-maximal inhibition (IC50) required 140 ± 9 nM. The IC50 in [3] is 440 ± 21 nM. For the same compound, in [4], inhibition was half-maximal at 2420 ± 80 nM (IC50) and the “times better than iproniazid (MAO-B inhibition)” value is reported as about 3 times. In series [5], the “times more active than curcumin (Aβ aggregation inhibition)” value is listed as 8 fold, it took 740 ± 30 nM to reach half-maximal inhibition (IC50) and the inhibition at 10 µM came out at 76%. The compound also yielded a concentration for half-maximal inhibition (IC50) in series [7] of 71100 ± 2800 nM. The “UV–vis spectral change on addition of FeSO4 (metal chelation)” value in series [8] is given as “noticeable optical shift”. In addition, the “UV–vis spectral change on addition of CuSO4 (metal chelation)” value in [9] was “slight hyperchromic shift”. Further, the “UV–vis spectral change on addition of ZnSO4 (metal chelation)” value in series [10] is “slight hyperchromic shift”. For the same compound, in [11], half-maximal inhibition (IC50 at 24 h) required 154000 ± 6200 nM. The “safety index ratio (SI)” value in series [12] is given as 611.51.
For `Nc1c2c(nc3c1C(c1ccc(Cl)c(Cl)c1)c1ccc(OCC(=O)c4ccccc4)cc1O3)CCCC2` (centres unmarked) [5i, 2-[11-Amino-12-(3,4-dichlorophenyl)-7,9,10,12-tetrahydro-8H-chromeno[2,3-b]quinolin-3-yl]oxy-1-phenylethan-1-one], in [1], the “AChE SI (selectivity index) = IC50” value is 0.47 and the 50% inhibitory concentration (IC50) was found to be 560 ± 30 nM. For the same compound, in series [2], the “BuChE SI (selectivity index) = IC50” value was determined as 2.12, the “fold more active than rivastigmine (BuChE inhibition)” value was about 4 fold and the IC50 turned out to be 260 ± 16 nM. In series [3], this compound came in with an IC50 of 2120 ± 98 nM. Also, in series [4], 1620 ± 50 nM corresponded to half-maximal inhibition (IC50) and the “times better than iproniazid (MAO-B inhibition)” value is about 4 times. In addition, in series [5], the IC50 is 1410 ± 50 nM and the inhibition at 10 µM stood at 68%. In [7], this compound gave an IC50 of 17200 ± 760 nM. Further, the “UV–vis spectral change on addition of FeSO4 (metal chelation)” value in [8] is “hyperchromic effect”. Besides, the “UV–vis spectral change on addition of CuSO4 (metal chelation)” value in series [9] was “without remarkable shifts”. Also, in series [10], the “UV–vis spectral change on addition of ZnSO4 (metal chelation)” value is “without remarkable shifts”. This compound yielded an IC50 at 24 h in [11] of 113000 ± 5100 nM. Further, the “safety index ratio (SI)” value in [12] is listed as 200.53.

Usually IC50 stands for the concentration that gives 50% inhibition. As usually defined, the inhibition is how much of the control response was suppressed.
